Test results taken from ChEMBL document CHEMBL4706598 (Eur J Med Chem, 2020).
pIC50: −log10 of the molar value. One block for each molecule: values may come before it. Calls of active or inactive are those of the source. The rule behind the calls is not given here.

Tests used:
[1] = biological target: Dipeptidyl peptidase 8 (Homo sapiens, UniProt Q6V1X1); test: Inhibition of DPP8 (unknown origin)
[2] = biological target: Dipeptidyl peptidase 9 (Homo sapiens, UniProt Q86TI2); test: Inhibition of DPP9 (unknown origin)
[3] = system: HepG2; test: Cytotoxicity against human HepG2 cells assessed as reduction in cell viability at 1 to 100 uM measured after 48 hrs by MTT assay; format: cell-based; settings: hepg2, 48 h, dose 1-100 µM
How it was run: (§1)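 HepG2 cells were exposed to compound at a range of concentrations for 48 h. Viability was measured by MTT assay. Mean ± SD, n = 3.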

[4] = biological target: Dipeptidyl peptidase 4 (Homo sapiens, UniProt P27487); test: Inhibition of DPP4 in human Caco-2 cells using AP-AFC as substrate preincubated with enzyme for 10 mins followed by substrate addition and measured after 10 mins by fluorescence based analysis; format: cell-based
[5] = system: Mus musculus; test: Anti-Hyperglycemic activity in high fat diet-fed/streptozotocin-induced type 2 diabetic mellitus C57BL/6 mouse model assessed as reduction in AUC(0 to 120 mins) of blood glucose level at 10 mg/kg, ip administered 30 mins prior to glucose challenge and measured after 120 mins by IGTT; format: functional; settings: C57BL/6, ip, 2.5 h, time 150 min
How it was run: (§2)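 Glucose tolerance tests (intraperitoneal or oral) in HFD/STZ type 2 diabetic male C57BL/6 mice. Glucose AUC was calculated over 0–120 min. Percent reduction came from AUC normalised to saline-challenged controls. Mean ± SD, n = 4. Statistics: one-way ANOVA with LSD post-test.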

[6] = system: Mus musculus; test: Anti-Hyperglycemic activity in high fat diet-fed/streptozotocin-induced type 2 diabetic mellitus C57BL/6 mouse model assessed as blood glucose level at 10 mg/kg, ip administered 30 mins prior to glucose challenge and measured after 0.5 hrs by IPGTT (reference value: 12.3 to 15.3 mM); format: functional; settings: time 60 min, 1 h
How it was run: (§3)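 Male C57BL/6 mice made type 2 diabetic by high-fat diet plus streptozotocin. Each received a single intraperitoneal dose (1, 5 or 10 mg/kg) 30 min before an intraperitoneal glucose challenge. Blood glucose was read at 0, 0.5, 1, 1.5 and 2 h. Results are mean ± SD, n = 4.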

[7] = system: Mus musculus; test: Anti-Hyperglycemic activity in high fat diet-fed/streptozotocin-induced type 2 diabetic mellitus C57BL/6 mouse model assessed as blood glucose level at 10 mg/kg, ip administered 30 mins prior to glucose challenge and measured after 1.5 hrs by IPGTT (reference value: 12.3 to 15.3 mM); format: functional; settings: time 120 min, 2 h; how it was run: as §3
[8] = system: Mus musculus; test: Anti-Hyperglycemic activity in high fat diet-fed/streptozotocin-induced type 2 diabetic mellitus C57BL/6 mouse model assessed as reduction in blood glucose level at 10 mg/kg/day for 14 days and measured on day 5; format: functional, organism-based; settings: time 5.0 day
How it was run: (§4)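 HFD/STZ-induced type 2 diabetic male C57BL/6 mice were dosed at 10 mg/kg/day for 14 days. Plasma glucose was tracked over the treatment period and compared with diabetic controls. Mean ± SD of 4 mice. Statistics: one-way ANOVA with LSD post-test.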

[9] = system: Mus musculus; test: Anti-Hyperglycemic activity in high fat diet-fed/streptozotocin-induced type 2 diabetic mellitus C57BL/6 mouse model assessed as blood glucose level at 10 mg/kg, ip administered 30 mins prior to glucose challenge and measured after 1 hrs by IPGTT (reference value: 12.3 to 15.3 mM); format: functional; settings: time 90 min, 1.5 h; how it was run: as §3
[10] = system: Mus musculus; test: Anti-Hyperglycemic activity in high fat diet-fed/streptozotocin-induced type 2 diabetic mellitus C57BL/6 mouse model assessed as reduction in blood glucose level at 10 mg/kg/day for 14 days and measured on day 14; format: functional; settings: C57BL/6, 336 h, time 14 day; how it was run: as §4
[11] = system: Mus musculus; test: Anti-Hyperglycemic activity in high fat diet-fed/streptozotocin-induced type 2 diabetic mellitus C57BL/6 mouse model assessed as blood glucose level at 10 mg/kg, ip administered 30 mins prior to glucose challenge and measured after 2 hrs by IPGTT (reference value: 12.3 to 15.3 mM); format: functional; settings: time 150 min, 2.5 h; how it was run: as §3
[12] = system: Mus musculus; test: Anti-Hyperglycemic activity in high fat diet-fed/streptozotocin-induced type 2 diabetic mellitus C57BL/6 mouse model assessed as blood glucose level at 1 mg/kg, ip administered 30 mins prior to glucose challenge and measured after 0.5 hrs by IPGTT (reference value: 12.7 +/- 0.7 mM); format: functional; settings: time 60 min; how it was run: as §3
[13] = system: Mus musculus; test: Anti-Hyperglycemic activity in high fat diet-fed/streptozotocin-induced type 2 diabetic mellitus C57BL/6 mouse model assessed as reduction in AUC(0 to 120 mins) of blood glucose level at 5 mg/kg, ip administered 30 mins prior to glucose challenge and measured after 120 mins by IGTT; format: functional; settings: C57BL/6, ip, 2.5 h, time 150 min; how it was run: as §2
[14] = system: Mus musculus; test: Anti-Hyperglycemic activity in high fat diet-fed/streptozotocin-induced type 2 diabetic mellitus C57BL/6 mouse model assessed as blood glucose level at 5 mg/kg, ip administered 30 mins prior to glucose challenge and measured after 0.5 hrs by IPGTT (reference value: 13.4 +/- 1.1 mM); format: functional; settings: time 60 min, 1 h; how it was run: as §3
[15] = system: Mus musculus; test: Anti-Hyperglycemic activity in high fat diet-fed/streptozotocin-induced type 2 diabetic mellitus C57BL/6 mouse model assessed as blood glucose level at 5 mg/kg, ip administered 30 mins prior to glucose challenge and measured after 2 hrs by IPGTT (reference value: 13.4 +/- 1.1 mM); format: functional; settings: time 150 min, 2.5 h; how it was run: as §3
[16] = system: Mus musculus; test: Anti-Hyperglycemic activity in high fat diet-fed/streptozotocin-induced type 2 diabetic mellitus C57BL/6 mouse model assessed as blood glucose level at 5 mg/kg, ip administered 30 mins prior to glucose challenge and measured after 1 hr by IPGTT (reference value: 13.4 +/- 1.1 mM); format: functional; settings: time 90 min, 1.5 h; how it was run: as §3
[17] = system: Mus musculus; test: Anti-Hyperglycemic activity in high fat diet-fed/streptozotocin-induced type 2 diabetic mellitus C57BL/6 mouse model assessed as blood glucose level at 10 mg/kg, po administered 30 mins prior to glucose challenge and measured after 90 mins by OGTT (reference value: 15.8 +/-4.5 mM); format: functional; settings: time 120 min, 2 h
[18] = system: Mus musculus; test: Anti-Hyperglycemic activity in high fat diet-fed/streptozotocin-induced type 2 diabetic mellitus C57BL/6 mouse model assessed as reduction in AUC(0 to 120 mins) of blood glucose level at 10 mg/kg, po administered 30 mins prior to glucose challenge and measured after 120 mins by OGTT; format: functional; settings: C57BL/6, po, 2.5 h, time 150 min; how it was run: as §2
[19] = system: Mus musculus; test: Anti-Hyperglycemic activity in high fat diet-fed/streptozotocin-induced type 2 diabetic mellitus C57BL/6 mouse model assessed as blood glucose level at 1 mg/kg, ip administered 30 mins prior to glucose challenge and measured after 2 hrs by IPGTT (reference value: 12.7 +/- 0.7 mM); format: functional; settings: time 150 min, 2.5 h; how it was run: as §3
[20] = system: Mus musculus; test: Anti-Hyperglycemic activity in high fat diet-fed/streptozotocin-induced type 2 diabetic mellitus C57BL/6 mouse model assessed as blood glucose level at 1 mg/kg, ip administered 30 mins prior to glucose challenge and measured after 1 hr by IPGTT (reference value: 12.7 +/- 0.7 mM); format: functional; settings: time 90 min, 1.5 h; how it was run: as §3
[21] = system: Mus musculus; test: Anti-Hyperglycemic activity in high fat diet-fed/streptozotocin-induced type 2 diabetic mellitus C57BL/6 mouse model assessed as blood glucose level at 10 mg/kg, po administered 30 mins prior to glucose challenge and measured after 60 mins by OGTT (reference value: 15.8 +/-4.5 mM); format: functional; settings: time 90 min, 1.5 h
[22] = system: Mus musculus; test: Anti-Hyperglycemic activity in high fat diet-fed/streptozotocin-induced type 2 diabetic mellitus C57BL/6 mouse model assessed as blood glucose level at 5 mg/kg, ip administered 30 mins prior to glucose challenge and measured after 1.5 hrs by IPGTT (reference value: 13.4 +/- 1.1 mM); format: functional; settings: time 120 min, 2 h; how it was run: as §3
[23] = system: Mus musculus; test: Anti-Hyperglycemic activity in high fat diet-fed/streptozotocin-induced type 2 diabetic mellitus C57BL/6 mouse model assessed as blood glucose level at 10 mg/kg, po administered 30 mins prior to glucose challenge and measured after 30 mins by OGTT (reference value: 15.8 +/-4.5 mM); format: functional; settings: time 60 min, 1 h
[24] = system: Mus musculus; test: Anti-Hyperglycemic activity in high fat diet-fed/streptozotocin-induced type 2 diabetic mellitus C57BL/6 mouse model assessed as blood glucose level at 1 mg/kg, ip administered 30 mins prior to glucose challenge and measured after 1.5 hrs by IPGTT (reference value: 12.7 +/- 0.7 mM); format: functional; settings: time 120 min, 2 h; how it was run: as §3
[25] = system: Mus musculus; test: Anti-Hyperglycemic activity in high fat diet-fed/streptozotocin-induced type 2 diabetic mellitus C57BL/6 mouse model assessed as blood glucose level at 10 mg/kg, po administered 30 mins prior to glucose challenge and measured after 120 mins by OGTT (reference value: 15.8 +/-4.5 mM); format: functional; settings: time 150 min, 2.5 h
[26] = system: Mus musculus; test: Anti-Hyperglycemic activity in high fat diet-fed/streptozotocin-induced type 2 diabetic mellitus C57BL/6 mouse model assessed as reduction in AUC(0 to 120 mins) of blood glucose level at 1 mg/kg, ip administered 30 mins prior to glucose challenge and measured after 120 mins by IGTT; format: functional; settings: C57BL/6, ip, 2.5 h, time 150 min; how it was run: as §2
[27] = Cytotoxicity against human HepG2 cells assessed as cell viability at 100 uM measured after 48 hrs by MTT assay; format: cell-based; settings: read-out: Activity; how it was run: as §1

Dipeptidyl peptidase 9, sequence (Q86TI2 whole entry): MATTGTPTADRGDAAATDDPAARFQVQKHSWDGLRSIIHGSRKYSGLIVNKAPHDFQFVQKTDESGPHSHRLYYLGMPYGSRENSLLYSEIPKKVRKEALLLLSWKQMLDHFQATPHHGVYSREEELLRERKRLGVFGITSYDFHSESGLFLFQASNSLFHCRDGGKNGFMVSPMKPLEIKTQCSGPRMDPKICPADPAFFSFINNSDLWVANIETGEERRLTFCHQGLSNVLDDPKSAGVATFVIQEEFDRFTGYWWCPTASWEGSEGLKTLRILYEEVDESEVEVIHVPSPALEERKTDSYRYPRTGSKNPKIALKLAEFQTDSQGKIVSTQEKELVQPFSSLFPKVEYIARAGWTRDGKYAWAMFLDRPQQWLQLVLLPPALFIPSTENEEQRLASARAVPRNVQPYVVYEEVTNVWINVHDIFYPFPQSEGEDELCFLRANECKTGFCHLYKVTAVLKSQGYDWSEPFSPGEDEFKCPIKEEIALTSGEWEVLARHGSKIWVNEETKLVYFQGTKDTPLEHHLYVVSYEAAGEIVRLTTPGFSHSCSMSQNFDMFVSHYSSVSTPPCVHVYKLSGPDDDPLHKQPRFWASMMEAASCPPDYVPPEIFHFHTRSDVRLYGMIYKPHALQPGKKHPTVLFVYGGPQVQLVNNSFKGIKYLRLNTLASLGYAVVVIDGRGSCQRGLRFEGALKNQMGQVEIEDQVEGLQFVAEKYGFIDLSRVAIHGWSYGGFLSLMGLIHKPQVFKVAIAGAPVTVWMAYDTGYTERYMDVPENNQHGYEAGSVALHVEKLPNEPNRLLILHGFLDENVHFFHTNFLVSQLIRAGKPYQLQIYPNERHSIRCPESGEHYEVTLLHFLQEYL
Dipeptidyl peptidase 8, sequence (Q6V1X1 whole entry): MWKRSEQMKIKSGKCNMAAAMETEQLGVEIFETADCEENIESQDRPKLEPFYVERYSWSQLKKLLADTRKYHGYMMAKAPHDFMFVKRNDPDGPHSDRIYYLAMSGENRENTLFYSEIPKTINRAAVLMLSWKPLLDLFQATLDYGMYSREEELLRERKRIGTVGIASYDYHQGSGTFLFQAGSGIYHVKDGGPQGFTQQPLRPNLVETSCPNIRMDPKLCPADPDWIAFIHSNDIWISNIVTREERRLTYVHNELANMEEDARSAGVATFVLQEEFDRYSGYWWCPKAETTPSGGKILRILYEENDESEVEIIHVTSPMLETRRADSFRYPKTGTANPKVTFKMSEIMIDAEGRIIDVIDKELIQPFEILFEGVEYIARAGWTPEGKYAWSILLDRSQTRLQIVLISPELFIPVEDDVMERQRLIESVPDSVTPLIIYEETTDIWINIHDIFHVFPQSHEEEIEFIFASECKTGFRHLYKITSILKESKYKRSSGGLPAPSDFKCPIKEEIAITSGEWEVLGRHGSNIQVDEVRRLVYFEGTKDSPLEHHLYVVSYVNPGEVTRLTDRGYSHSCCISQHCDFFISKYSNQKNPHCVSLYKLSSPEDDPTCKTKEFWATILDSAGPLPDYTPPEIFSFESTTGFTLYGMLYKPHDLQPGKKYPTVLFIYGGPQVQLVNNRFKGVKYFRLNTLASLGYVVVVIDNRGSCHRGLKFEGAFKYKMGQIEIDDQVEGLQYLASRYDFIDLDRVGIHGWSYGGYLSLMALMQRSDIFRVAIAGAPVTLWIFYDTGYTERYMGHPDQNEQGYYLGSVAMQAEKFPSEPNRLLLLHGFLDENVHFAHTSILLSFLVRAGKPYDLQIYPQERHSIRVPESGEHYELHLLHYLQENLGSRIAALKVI
Dipeptidyl peptidase 4, sequence (P27487 whole entry): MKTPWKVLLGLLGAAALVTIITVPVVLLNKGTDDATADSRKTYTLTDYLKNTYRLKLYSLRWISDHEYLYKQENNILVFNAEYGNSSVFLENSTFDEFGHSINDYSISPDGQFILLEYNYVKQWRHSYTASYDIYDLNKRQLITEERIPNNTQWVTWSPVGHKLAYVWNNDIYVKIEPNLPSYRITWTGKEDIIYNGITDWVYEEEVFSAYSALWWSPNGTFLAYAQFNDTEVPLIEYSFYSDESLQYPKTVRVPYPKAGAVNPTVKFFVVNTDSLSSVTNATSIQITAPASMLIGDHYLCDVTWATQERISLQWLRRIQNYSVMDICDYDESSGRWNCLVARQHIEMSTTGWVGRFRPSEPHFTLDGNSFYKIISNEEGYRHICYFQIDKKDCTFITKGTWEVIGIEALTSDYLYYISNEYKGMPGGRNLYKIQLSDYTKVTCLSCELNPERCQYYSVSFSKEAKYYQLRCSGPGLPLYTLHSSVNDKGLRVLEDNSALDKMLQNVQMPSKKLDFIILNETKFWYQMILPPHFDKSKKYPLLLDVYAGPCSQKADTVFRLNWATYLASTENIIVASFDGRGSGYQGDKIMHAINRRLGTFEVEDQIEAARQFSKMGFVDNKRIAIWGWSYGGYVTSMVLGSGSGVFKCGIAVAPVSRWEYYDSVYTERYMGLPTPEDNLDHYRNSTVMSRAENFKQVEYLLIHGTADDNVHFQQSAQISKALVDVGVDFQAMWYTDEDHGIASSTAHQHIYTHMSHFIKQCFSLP

SMILES: Cc1ccc(Nc2cc(N3CCC[C@@H](N)C3)nc3ccnn23)c(C)c1
pIC50 [1]: < 4.00 | pIC50 [2]: < 4.00

SMILES: N[C@@H]1CCCN(c2cc(Nc3cc(Cl)ccn3)n3nccc3n2)C1
pIC50 [1]: < 4.30 | pIC50 [2]: < 4.30

SMILES: N[C@@H]1CCCN(c2cc(NCCc3ccc(Cl)cc3Cl)n3nccc3n2)C1
pIC50 [1]: < 4.00 | pIC50 [2]: < 4.00

SMILES: Cc1ccnc(Nc2cc(N3CCC[C@@H](N)C3)nc3ccnn23)c1
pIC50 [1]: < 4.00 | pIC50 [2]: < 4.00

SMILES: N[C@@H]1CCCN(c2cc(NCc3ccc(Cl)cc3Cl)n3nccc3n2)C1
pIC50 [1]: < 4.00 | pIC50 [2]: < 4.00

SMILES: Clc1ccc(CCNc2cc(N3CCNCC3)nc3ccnn23)c(Cl)c1
pIC50 [1]: < 4.00 | pIC50 [2]: < 4.00 | Activity [3]: Toxic

SMILES: Cc1ccc(Nc2cc(N3CCC[C@@H](N)C3)nc3ccnn23)c(N)c1
pIC50 [1]: < 4.00 | pIC50 [2]: < 4.00

SMILES: CC(C)(C)Nc1cc(NC(C)(C)C)n2nccc2n1
pIC50 [4]: < 4.00

SMILES: Cn1c(=O)cc(N2CCC[C@@H](N)C2)n(Cc2ccccc2C#N)c1=O [ALOGLIPTIN]
inhibition in vivo at 10 mg/kg [5]: 30% | Activity [6]: 22.9 mM | Activity [7]: 16.3 mM | Activity [8]: inactive | Activity [9]: 17.4 mM | inhibition in vivo at 10 mg/kg/day [10]: 57% | Activity [11]: 15 mM

SMILES: CN(c1ccccc1)c1cc(N2CCC[C@@H](N)C2)nc2ccnn12
pIC50 [4]: < 4.00

SMILES: c1cc2nc(N3CCOCC3)cc(Nc3cc[nH]n3)n2n1
pIC50 [4]: < 4.00

SMILES: N[C@@H]1CCCN(c2cc(NCc3ccccc3)n3nccc3n2)C1
pIC50 [1]: < 4.00 | pIC50 [2]: < 4.00 | Activity [3]: Toxic

SMILES: N[C@@H]1CCCN(c2cc(NCc3ccc(O)cc3)n3nccc3n2)C1
pIC50 [1]: < 4.30 | pIC50 [2]: < 4.30

Continued, in another order:

pIC50 [1]: < 4.00 | pIC50 [2]: < 4.00
SMILES: N[C@@H]1CCCN(c2cc(Nc3ccccc3Cl)n3nccc3n2)C1

pIC50 [1]: < 4.00 | pIC50 [2]: < 4.00
SMILES: O=[N+]([O-])c1ccccc1Nc1cc(N2CCNCC2)nc2ccnn12

pIC50 [1]: < 4.00 | pIC50 [2]: < 4.00
SMILES: Cc1ccnc(Nc2cc(N3CCNCC3)nc3ccnn23)c1

pIC50 [1]: < 4.30 | pIC50 [2]: < 4.30
SMILES: Fc1ccc(CNc2cc(N3CCNCC3)nc3ccnn23)c(F)c1
Activity [12]: 25.7 mM | inhibition in vivo at 10 mg/kg [5]: 47% | inhibition in vivo at 5 mg/kg [13]: 28% | Activity [14]: 23.4 mM | Activity [6]: 16.2 mM | Activity [15]: 15.1 mM | Activity [16]: 18.5 mM | Activity [17]: 18.5 mM | inhibition in vivo at 10 mg/kg [18]: 22% | Activity [19]: 14.8 mM | Activity [20]: 18.6 mM | Activity [21]: 19.1 mM | Activity [22]: 17.4 mM | Activity [3]: Non-Toxic | Activity [7]: 13 mM | Activity [23]: 26.7 mM | Activity [8]: inactive | Activity [24]: 17.9 mM | Activity [9]: 14.4 mM | Activity [25]: 15.6 mM | inhibition in vivo at 1 mg/kg [26]: 26% | inhibition in vivo at 10 mg/kg/day [10]: 46% | Activity [11]: 10.9 mM | viability at 48 h, 100 µM [27]: 90%

pIC50 [1]: < 4.00 | pIC50 [2]: < 4.00
SMILES: Cc1ccc(Nc2cc(N3CCNCC3)nc3ccnn23)c(C)c1

pIC50 [1]: < 4.00 | pIC50 [2]: < 4.00
SMILES: Fc1ccc(Nc2cc(N3CCNCC3)nc3ccnn23)c(F)c1

pIC50 [1]: < 4.00 | pIC50 [2]: < 4.00
SMILES: Clc1ccc(Nc2cc(N3CCNCC3)nc3ccnn23)c(Cl)c1
Activity [3]: Toxic
